Compound activity as filed in PubChem BioAssay.
A selection: hits, their analogues and other compounds. The true share with any hit is near 2.5%.
SMARCA2 act = SMARCA2 function activation, primary screen; MG213 cells, MMTV-luciferase reporter, dexamethasone, overnight; activation, % at 9.1 µM; 370,000 compounds, 1% hits; in the data active = activation above about 7.8%
SR-BI DiI-HDL act = activators of SR-BI mediated HDL lipid uptake; CHO ldlA[mSR-BI] cells, DiI-HDL uptake fluorescence, 3 h; 100 = double the neutral-control signal; activation, % at 12.5 µM; 320,000 compounds, 0.096% hits; AID 504775;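 active = mean replicate activation of at least 60% and every replicate at or above 60%; inconclusive = mean or all-replicate condition met, but not both; inactive = mean below 60% and not all replicates reaching 60%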
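System: LDL receptor-deficient CHO ldlA cells overexpressing murine SR-BI | Timing: 3 h uptake period with compound, 37 °C | Medium: HEPES-buffered (25 mM, pH 7.4) F12 plus 0.5% BSA | Dosing: Single-point compound dose | Signal: Bottom-read fluorescence, 550/595 nm | Read-out: Retained DiI signal reflecting DiI-HDL uptake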
Vif imaging = blocks HIV Vif function | HEK293T cells, Vif self-association by quenched fluorescence, imaging, 24 h | 340,000 compounds, 0.35% hits | inhibition, % at 7.49 µM | AID 602346; in the data active = inhibition above about 50%, passing the limit was not always enough; inconclusive = no clear call, values can overlap the other calls; inactive = below about 31%
TAG inh = inhibitors of triacylglycerol accumulation; H9c2 cells, Nile Red lipid (TAG) fluorescence; cells loaded with 200 µM oleic acid; 230,000 compounds, 0.66% hits; inhibition, % at 12.5 µM; AID 651582;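 active = pattern-corrected inhibition of lipid staining of at least 50% with the nuclear-stain viability signal not falling by more than 50%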
SR-BI DiI inh = mouse SR-BI HDL lipid transfer inhibition; inhibition, % at 12.5 µM; 320,000 compounds, 0.96% hits; ldlA[mSR-BI] CHO cells, DiI-HDL uptake fluorescence, 3 h;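 active = mean replicate inhibition of at least 70% and a set share of replicates each scoring 70 or more; inconclusive = meets just one of the two criteria; inactive = fails both criteria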
Target sequence (Q61009 whole entry, looked up): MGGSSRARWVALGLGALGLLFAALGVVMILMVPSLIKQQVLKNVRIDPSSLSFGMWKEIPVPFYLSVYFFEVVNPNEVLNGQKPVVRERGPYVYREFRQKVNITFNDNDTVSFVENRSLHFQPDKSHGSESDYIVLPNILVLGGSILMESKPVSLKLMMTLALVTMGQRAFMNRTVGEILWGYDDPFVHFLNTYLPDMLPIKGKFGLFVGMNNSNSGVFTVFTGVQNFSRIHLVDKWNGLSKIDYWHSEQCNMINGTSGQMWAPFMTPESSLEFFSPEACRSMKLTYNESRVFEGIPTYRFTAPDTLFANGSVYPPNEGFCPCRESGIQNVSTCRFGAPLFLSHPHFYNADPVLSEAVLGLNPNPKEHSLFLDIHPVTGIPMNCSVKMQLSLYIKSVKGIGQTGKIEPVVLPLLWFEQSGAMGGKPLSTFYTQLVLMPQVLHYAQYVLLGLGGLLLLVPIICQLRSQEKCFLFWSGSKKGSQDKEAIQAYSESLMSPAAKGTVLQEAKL
SMARCA2 conf = confirmation of SMARCA2 (BRM) function activators | activation, % at 9.1 µM | shares compounds with SMARCA2 act | MG213 cells, MMTV-luciferase with dexamethasone, luminescence, overnight; MG213 cells expressing E1A, Rb sequestered; DMSO wells 0%, reference activator 100% | 3,500 compounds, 30% hits | AID 652260;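 active = activation above its plate's cutoff, the mean activation of tested wells plus 3 SD, cut at about 7.9% in these data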
GAL4-VP16 Luc = GAL4-VP16 reporter activation counter-screen. shares compounds with SMARCA2 act. HEK293 GAL4-VP16 pG5luc reporter, luciferase luminescence; scaled: DMSO wells 0%, SAHA wells 100%. activation, % at 9.1 µM. 3,500 compounds, 41% hits;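 active = activation above the solvent-only control well mean plus 3 SD, averaged across control plates, cut at about 5.2% in these data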
Each line names hits and unclear results; the compound was inactive in the other large screens (follow-up assays come after a bar, where shown).

CCC(=O)Nc1ccc(NC(=O)Cc2ccccc2)cn1	SMARCA2 act 8.7 (no result: Vif imaging) | SMARCA2 conf inactive | GAL4-VP16 Luc inactive
CN(/N=C/c1cccnc1)c1cnc2ccccc2n1	SMARCA2 act 9.0 | SMARCA2 conf 19 | GAL4-VP16 Luc 11
Cc1ccc(CN2CCNC(=O)C2CC(=O)NCc2cc(C)n(C)n2)cc1 (stereo not given)	none
Cc1ccccc1NC(=S)N(Cc1ccco1)C(C)c1cccs1 (stereo not given)	SMARCA2 act 11 | SMARCA2 conf inactive | GAL4-VP16 Luc inactive
Cc1ccnc(NC(=O)Cc2ccc(-c3ccccc3)cc2)c1	SMARCA2 act 42 (no result: TAG inh) | SMARCA2 conf 37 | GAL4-VP16 Luc 9.1
CN(C)CCNC(=O)c1sc2cccc(F)c2c1Cl	none (no result: SR-BI DiI-HDL act, SR-BI DiI inh)
CCOC(=O)c1nc2ccccc2c(=O)[nH]1	SMARCA2 act 9.3 | SMARCA2 conf inactive | GAL4-VP16 Luc inactive
O=[N+]([O-])c1cccc(/C=N/Nc2nc(N3CCOCC3)nc(N3CCOCC3)n2)c1	none (no result: TAG inh)
O=C(Nc1ccccc1Oc1ccccc1)NC1CCCCN(Cc2cccc(Cl)c2)C1=O (stereo not given)	none (no result: SR-BI DiI-HDL act, Vif imaging, TAG inh, SR-BI DiI inh)
CNC(=O)c1nc(C)c(C2(C)CC(c3ccccc3)=NO2)s1 (stereo not given)	none
Cc1ccc2nc(CN(C)C(=O)[C@H]3O[C@@H](n4cnc(C(N)=O)n4)[C@H](O)[C@@H]3O)[nH]c2c1	none (no result: SR-BI DiI-HDL act, Vif imaging, TAG inh, SR-BI DiI inh)
CCOC(=O)CSc1nc2ccccc2c(=O)[nH]1	none
CCc1sc(C(=O)NCc2ccco2)cc1Br	none (no result: TAG inh)
COc1cccc(C=NNC(=O)CSc2nc3ccccc3[nH]2)c1O	none (no result: SR-BI DiI-HDL act, Vif imaging, TAG inh, SR-BI DiI inh)
COc1ccc(N2CC(C(=O)Nc3cccc(C)n3)CC2=O)cc1 (stereo not given)	SMARCA2 act 8.0 (no result: TAG inh) | SMARCA2 conf inactive | GAL4-VP16 Luc inactive
CSc1sc(-c2ccnc(SCCS(C)(=O)=O)n2)c(-c2ccccc2)c1C#N	none
CC(C)OC(=O)N(C)C[C@H]1OCc2cn(nn2)CCCC(=O)N([C@@H](C)CO)C[C@@H]1C	none (no result: SR-BI DiI-HDL act, Vif imaging, TAG inh, SR-BI DiI inh)
COCCN(C(=O)c1ccccc1OC1CCN(S(C)(=O)=O)CC1)C(C)C	SMARCA2 act 8.1 | SMARCA2 conf inactive | GAL4-VP16 Luc inactive
O=C(NC(=S)N1CCc2ccccc21)c1ccccc1	SMARCA2 act 8.5 (no result: TAG inh) | SMARCA2 conf inactive | GAL4-VP16 Luc inactive
O=C(CSc1nnc(-c2cnccn2)n1-c1ccccc1)Nc1ccc2cn[nH]c2c1	SMARCA2 act 8.7 (no result: SR-BI DiI-HDL act, Vif imaging, TAG inh, SR-BI DiI inh) | SMARCA2 conf inactive | GAL4-VP16 Luc inactive
O=C(Nc1ccccc1)c1cc2ccccc2o1	SMARCA2 act 13 (no result: Vif imaging) | SMARCA2 conf inactive | GAL4-VP16 Luc inactive
OCCN1CCN(CC(O)COc2ccc(Cl)cc2)CC1 (stereo not given)	none (no result: SR-BI DiI-HDL act)
O=C(NN=C1CCCC1)c1cc(O)cc(O)c1	none
CCc1cccc2c(C(=O)CN3C(=O)NC4(CCCCC4)C3=O)c[nH]c12	none
Cc1ccc(C(=O)NCCN2C(=O)C3C4C=CC(C4)C3C2=O)cc1 (stereo not given)	none (no result: SR-BI DiI-HDL act, Vif imaging, TAG inh, SR-BI DiI inh)
C=CCN1C(=O)[C@H](CC(=O)NCc2ccccc2)[C@@]2(C(=O)OCC)CCCC=C12	none (no result: SR-BI DiI-HDL act, Vif imaging, TAG inh, SR-BI DiI inh)
CCc1sc(C(=O)NCc2ccco2)cc1C	SMARCA2 act 11.1 (no result: SR-BI DiI-HDL act, TAG inh, SR-BI DiI inh) | SMARCA2 conf inactive | GAL4-VP16 Luc inactive
CCCCN(C)C(=O)c1cn(C(C)c2ccccc2)nn1 (stereo not given)	none (no result: SR-BI DiI-HDL act, Vif imaging, TAG inh, SR-BI DiI inh)
CN(C)CCOc1nc(-c2ccccc2)nc2c1oc1ccccc12	SMARCA2 act 16.1 (no result: TAG inh) | SMARCA2 conf 31.2 | GAL4-VP16 Luc inactive
COc1cc2c(O)c3c(c(-c4ccc5c(c4)OCO5)c2cc1OC)C(=O)OC3	none (no result: TAG inh)
COC(=O)[C@]12C[C@H](CC(=O)NCC3CCCCC3)C(=O)N(Cc3ccc4c(c3)OCO4)C1=C[C@H](C(C)(C)C)O[C@@H]2C	none (no result: SR-BI DiI-HDL act, Vif imaging, TAG inh, SR-BI DiI inh)
COc1ccccc1OCCNC(=O)c1ccc(C(C)(C)C)cc1	SMARCA2 act 8.2 (no result: SR-BI DiI-HDL act, SR-BI DiI inh) | SMARCA2 conf inactive | GAL4-VP16 Luc inactive
O=C(C=Cc1ccc(OCc2ccccc2)cc1)c1c(F)cccc1F	SMARCA2 act 10 (no result: SR-BI DiI-HDL act, Vif imaging, TAG inh, SR-BI DiI inh) | SMARCA2 conf 9.9 | GAL4-VP16 Luc inactive
COC(=O)C1=C(C)N(C)C(=NCC2CC2)NC1c1cccc(F)c1 (stereo not given)	none (no result: SR-BI DiI-HDL act, Vif imaging, TAG inh, SR-BI DiI inh)
COc1cccc(CCNS(=O)(=O)c2c(C)n[nH]c2C)c1	none (no result: SR-BI DiI-HDL act, Vif imaging, TAG inh, SR-BI DiI inh)
O=C(CSc1nnc(-c2cccnc2)n1-c1ccccc1)c1ccccc1Cl	SMARCA2 act 8.6 (no result: SR-BI DiI-HDL act, Vif imaging, TAG inh, SR-BI DiI inh) | SMARCA2 conf inactive | GAL4-VP16 Luc inactive
COc1ccc(C(=O)N/N=C(/C)c2cccc(NC(=O)C(F)(F)F)c2)cc1	SMARCA2 act 14 (no result: TAG inh) | SMARCA2 conf inactive | GAL4-VP16 Luc 7.0
O=C(Nc1nccs1)C1(C(=O)C2CC2)CC(c2ccccn2)=NO1 (stereo not given)	none (no result: SR-BI DiI-HDL act, Vif imaging, TAG inh, SR-BI DiI inh)
Nc1nc2c(ncn2[C@@H]2O[C@H](C(=O)N[C@H](Cc3ccccc3)C(=O)O)[C@@H](O)[C@H]2O)c(=O)[nH]1	none (no result: SR-BI DiI-HDL act, Vif imaging, TAG inh, SR-BI DiI inh)
Cc1c(C(=O)NCc2ccccc2C(F)(F)F)sc(=O)n1Cc1ccc(S(=O)(=O)N(C)C)cc1	none (no result: SR-BI DiI-HDL act, SR-BI DiI inh)
O=C(C/C=N\O)Nc1ccc(Oc2ccccc2)cc1	none
CCCC(=O)Nc1ccc(NC(=O)c2ccco2)c(OC)c1	SMARCA2 act 9.7 (no result: Vif imaging, TAG inh) | SMARCA2 conf inactive | GAL4-VP16 Luc 6.5
O=C1/C(=C/c2ccco2)Cc2ccccc21	SMARCA2 act 11 (no result: TAG inh) | SMARCA2 conf 13 | GAL4-VP16 Luc inactive
O=C(OC1CC2CCC(C1)[N+]21CCCC1)C(O)(c1ccccc1)c1ccccc1 (stereo not given)	none (no result: SR-BI DiI-HDL act, Vif imaging, TAG inh, SR-BI DiI inh)
Cc1ccc(-n2c(=O)cc(N3CCC(C)CC3)[nH]c2=O)cc1	SMARCA2 act 8.2 (no result: TAG inh) | SMARCA2 conf inactive | GAL4-VP16 Luc inactive
O=C(NCCC1=CCCCC1)C1CCCN(S(=O)(=O)c2cccc3cccnc23)C1 (stereo not given)	SMARCA2 act 10 (no result: TAG inh) | SMARCA2 conf inactive | GAL4-VP16 Luc inactive
O=C(Cc1ccc(-c2ccccc2)cc1)Nc1ccccn1	SMARCA2 act 9.9 (no result: TAG inh) | SMARCA2 conf 16 | GAL4-VP16 Luc inactive
Cc1cccc(/C=N/Nc2nncc3ccccc23)c1	SMARCA2 act 12 | SMARCA2 conf 14 | GAL4-VP16 Luc 8.8
Cc1ccc2c(c1)C1CS(=O)(=O)N(CCc3ccccc3)CN1C2 (stereo not given)	none (no result: SR-BI DiI-HDL act, Vif imaging, TAG inh, SR-BI DiI inh)
CCCOc1ccc(-c2c(C(=O)N/N=C/c3ccncc3)nnn2-c2nonc2N)cc1	none (no result: TAG inh)
CCOc1ccc(/C=C/C(=O)c2ccccc2)cc1	SMARCA2 act 9.9 (no result: TAG inh) | SMARCA2 conf inactive | GAL4-VP16 Luc 12
O=C(CNS(=O)(=O)c1ccccc1)OCC(=O)c1ccc(OC(=O)c2ccccc2)cc1	SMARCA2 act 8.7 (no result: TAG inh) | SMARCA2 conf 18.0 | GAL4-VP16 Luc inactive
COCCn1c(SCc2nc3ccccc3s2)nc2ccccc21	SMARCA2 act 15 (no result: TAG inh) | SMARCA2 conf inactive | GAL4-VP16 Luc 8.1
O=C(Nc1ccc2oc(Cc3ccc(Cl)cc3)nc2c1)c1cccnc1	none (no result: TAG inh)
